In ChEMBL document CHEMBL4007456, “Heterocyclyl Tetracyclines. 1. 7-Trifluoromethyl-8-Pyrrolidinyltetracyclines: Potent, Broad Spectrum Antibacterial Agents with Enhanced Activity against Pseudomonas aeruginosa” (2017):
In brackets after ≈: the same amount, converted by molar mass. Activity calls are given as the source filed them. No cut-off for these calls is given here.

Tests used:
Escherichia coli [1] = assay: Antibacterial activity against gram-negative Escherichia coli EC155 harboring tet(A) by CLSI method; assay type: functional
How it was run: (§1)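 CLSI broth microdilution MIC in fresh cation-adjusted Mueller Hinton broth, supplemented with defibrinated horse blood where appropriate. Compounds serially diluted in sterile deionized water. Runs accepted when comparator antibiotics against ATCC quality-control strains fell within recommended ranges.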

Pseudomonas aeruginosa [2] = assay: Antibacterial activity against Pseudomonas aeruginosa PA1145 in BALB/c mouse model of lung infection assessed as reduction in log10CFU per gram of lung at 5 mg/kg, iv bid administered 2 to 12 hrs of post-infection measured after 24 hrs relative to untreated control; assay type: functional
How it was run: (§2)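 Female BALB/c mice, 18 to 20 g, infected intranasally under light anesthesia with ~ 2 x 10^7 CFU/mouse of P. aeruginosa PA1145 (cystic fibrosis isolate) in 0.05 mL. Treatment at 2 and 12 h post-infection, IV, or intranasally for tobramycin; n = 6 per group. Lungs harvested 24 h after treatment began, homogenized, plated on MacConkey medium, incubated overnight at 37 °C in 5% CO2. CFU per gram lung compared with T = 24 h untreated control.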

Pseudomonas aeruginosa [3] = assay: Antibacterial activity against Pseudomonas aeruginosa PA694 in CD-1 mouse model of thigh infection assessed as reduction in log10CFU per gram of thigh at 5 mg/kg, iv bid administered 2 to 12 hrs of post-infection measured after 24 hrs relative to untreated control; assay type: functional
How it was run: (§3)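 Groups of 5 female specific-pathogen-free CD-1 mice, 22 ± 2 g. Right thigh inoculated intramuscularly with 3-5 x 10^6 CFU/mouse of P. aeruginosa PA694 (UTI isolate). Dosed IV at 5, 15 or 40 mg/kg at 2 and 12 h post-infection. Thigh muscle harvested at 24 h post-infection, homogenized in PBS (pH 7.4), plated on Brain Heart Infusion agar + 0.5% charcoal. Log10 CFU per gram thigh compared with 24 h untreated control.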

Pseudomonas aeruginosa [4] = assay: Antibacterial activity against Pseudomonas aeruginosa PA694 in CD-1 mouse model of thigh infection assessed as reduction in log10CFU per gram of thigh at 15 mg/kg, iv bid administered 2 to 12 hrs of post-infection measured after 24 hrs relative to untreated control; assay type: functional; how it was run: as §3
Enterococcus faecalis = assay: Antibacterial activity against gram-positive Enterococcus faecalis EFs327 harboring tet(M) by CLSI method; assay type: functional; how it was run: as §1
Pseudomonas aeruginosa [5] = assay: Antibacterial activity against Pseudomonas aeruginosa PA1145 in BALB/c mouse model of lung infection assessed as reduction in log10CFU per gram of lung at 40 mg/kg, iv bid administered 2 to 12 hrs of post-infection measured after 24 hrs relative to untreated control; assay type: functional; how it was run: as §2
Proteus mirabilis = assay: Antibacterial activity against gram-negative Proteus mirabilis PM385 by CLSI method; assay type: functional
How it was run: (§4)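 Broth microdilution MIC per CLSI in cation-adjusted Mueller Hinton broth, prepared fresh and held at 4 °C. Defibrinated horse blood added where appropriate. Compounds serially diluted in sterile deionized water. Strains from ATCC unless otherwise noted. Runs accepted when comparator antibiotics fell within QC ranges for ATCC quality control strains.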

Escherichia coli [6] = assay: Antibacterial activity against gram-negative Escherichia coli EC107 by CLSI method; assay type: functional; how it was run: as §4
Streptococcus pneumoniae = assay: Antibacterial activity against gram-positive Streptococcus pneumoniae SP160 harboring tet(M) by CLSI method; assay type: functional; how it was run: as §1
Pseudomonas aeruginosa [7] = assay: Antibacterial activity against Pseudomonas aeruginosa PA1145 in BALB/c mouse model of lung infection administered as iv bid for 2 to 12 hrs of post-infection measured after 24 hrs; assay type: functional
How it was run: (§5)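 Female BALB/c mice (18–20 g) infected intranasally with ~2 x 10^7 CFU/mouse P. aeruginosa PA1145 (cystic fibrosis isolate) under light anesthesia. Dosing at 2 and 12 h post-infection, IV (compound, tigecycline, amikacin) or intranasal (tobramycin); n = 6 per group. Lungs harvested 24 h after treatment start, homogenized, plated on MacConkey agar, 37 °C overnight; CFU/g lung; Mann-Whitney vs T = 0 h or 24 h controls.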

Enterococcus faecium = assay: Antibacterial activity against gram-positive Enterococcus faecium EFm404 harboring tet(M) by CLSI method; assay type: functional; how it was run: as §1
Staphylococcus aureus [8] = assay: Antibacterial activity against gram-positive Staphylococcus aureus SA161 harboring tet(M) by CLSI method; assay type: functional; how it was run: as §1
Pseudomonas aeruginosa [9] = assay: Antibacterial activity against gram-negative Pseudomonas aeruginosa PA555 by CLSI method; assay type: functional; how it was run: as §4
Pseudomonas aeruginosa [10] = assay: Antibacterial activity against Pseudomonas aeruginosa PA694 in CD-1 mouse model of thigh infection assessed as reduction in log10CFU per gram of thigh at 40 mg/kg, iv bid administered 2 to 12 hrs of post-infection measured after 24 hrs relative to untreated control; assay type: functional; how it was run: as §3
Burkholderia cenocepacia = assay: Antibacterial activity against gram-negative Burkholderia cenocepacia BC240 by CLSI method; assay type: functional
How it was run: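 Defibrinated horse blood added where appropriate. Compounds serially diluted in sterile deionized water. Strains from ATCC unless otherwise noted. Runs accepted when comparator antibiotics fell within QC ranges for ATCC quality control strains.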

Staphylococcus aureus [11] = assay: Antibacterial activity against gram-positive Staphylococcus aureus SA101 by CLSI method; assay type: functional; how it was run: as §4
Klebsiella pneumoniae = assay: Antibacterial activity against gram-negative Klebsiella pneumoniae KP457 harboring blacTX-M-15 extended spectrum beta-lactamase gene by CLSI method; assay type: functional; how it was run: as §1
Pseudomonas aeruginosa [12] = assay: Antibacterial activity against Pseudomonas aeruginosa PA694 in CD-1 mouse model of thigh infection assessed as reduction in log10CFU per gram of thigh administered intranasally as bid for 2 to 12 hrs of post-infection measured after 24 hrs; assay type: functional
[13] = tested on: Stenotrophomonas maltophilia; assay: Antibacterial activity against gram-negative Stenotrophomonas maltophilia SM256 by CLSI method; assay type: functional; how it was run: as §4
Enterobacter cloacae = assay: Antibacterial activity against gram-negative Enterobacter cloacae EC1603 harboring tet(A) by CLSI method; assay type: functional; how it was run: as §1
Pseudomonas aeruginosa [14] = assay: Antibacterial activity against Pseudomonas aeruginosa PA1145 in BALB/c mouse model of lung infection assessed as reduction in log10CFU per gram of lung at 15 mg/kg, iv bid administered 2 to 12 hrs of post-infection measured after 24 hrs relative to untreated control; assay type: functional; how it was run: as §2
Acinetobacter baumannii = assay: Antibacterial activity against gram-negative Acinetobacter baumannii AB250 by CLSI method; assay type: functional; how it was run: as §4
Staphylococcus aureus [15] = assay: Antibacterial activity against gram-positive Staphylococcus aureus SA158 harboring tet(K) by CLSI method; assay type: functional; how it was run: as §1
Pseudomonas aeruginosa [16] = assay: Antibacterial activity against Pseudomonas aeruginosa PA1145 in BALB/c mouse model of lung infection assessed as reduction in log10CFU per gram of lung compound administered intranasally as bid for 2 to 12 hrs of post-infection measured after 24 hrs; assay type: functional; how it was run: as §2
Pseudomonas aeruginosa [17] = assay: Antibacterial activity against Pseudomonas aeruginosa PA694 in CD-1 mouse model of thigh infection administered as iv bid for 2 to 12 hrs of post-infection measured after 24 hrs; assay type: functional
How it was run: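 Female specific-pathogen-free CD-1 mice (22 ± 2 g), groups of 5, inoculated intramuscularly into right thigh with 3-5 x 10^6 CFU/mouse P. aeruginosa PA694 (UTI isolate). IV dosing at 5, 15 and 40 mg/kg at 2 and 12 h post-infection. Thigh muscle harvested at 24 h, homogenized in PBS pH 7.4, plated on Brain Heart Infusion agar + 0.5% charcoal; CFU/g thigh vs untreated controls; Mann-Whitney.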

Pseudomonas aeruginosa [18] = assay: Antibacterial activity against Pseudomonas aeruginosa PA1145 in BALB/c mouse model of lung infection assessed as reduction in log10CFU per gram of lung at 40 mg/kg, in bid administered 2 to 12 hrs of post-infection measured after 24 hrs relative to untreated control; assay type: functional, organism-based; how it was run: as §5
Pseudomonas aeruginosa [19] = assay: Antibacterial activity against Pseudomonas aeruginosa PA1145 in BALB/c mouse model of lung infection administered intranasally as bid for 2 to 12 hrs of post-infection measured after 24 hrs; assay type: functional; how it was run: as §5

Structure (SMILES) | MIC (Escherichia coli [1]) | Activity (Pseudomonas aeruginosa [3]) | Activity (Pseudomonas aeruginosa [4]) | MIC (Enterococcus faecalis) | Activity (Pseudomonas aeruginosa [5]) | MIC (Proteus mirabilis) | MIC (Escherichia coli [6]) | MIC (Streptococcus pneumoniae) | MIC (Pseudomonas aeruginosa [7]) | MIC (Enterococcus faecium) | MIC (Staphylococcus aureus [8]) | MIC (Pseudomonas aeruginosa [9]) | Activity (Pseudomonas aeruginosa [10]) | MIC (Burkholderia cenocepacia) | MIC (Staphylococcus aureus [11]) | MIC (Klebsiella pneumoniae) | MIC [13] | MIC (Enterobacter cloacae) | MIC (Acinetobacter baumannii) | MIC (Staphylococcus aureus [15]) | also measured
CN(C)[C@@H]1C(O)=C(C(N)=O)C(=O)[C@@]2(O)C(O)=C3C(=O)c4c(O)cc([C@@H]5CCCN5)c(C(F)(F)F)c4C[C@H]3C[C@@H]12 | 2 µg/mL (≈ 3.63 µM) | 0.4 deltalog10CFU | 0.9 deltalog10CFU | 1 µg/mL (≈ 1.81 µM) | 3.7 deltalog10CFU | 0.5 µg/mL (≈ 0.907 µM) | ≤ 0.0156 µg/mL | ≤ 0.0156 µg/mL | 2 µg/mL (≈ 3.63 µM) | 0.25 µg/mL (≈ 0.453 µM) | 4 µg/mL (≈ 7.25 µM) | 4 µg/mL (≈ 7.25 µM) | 1.9 deltalog10CFU | 8 µg/mL (≈ 14.5 µM) | 0.0625 µg/mL (≈ 0.113 µM) | 0.125 µg/mL (≈ 0.227 µM) | 1 µg/mL (≈ 1.81 µM) | 8 µg/mL (≈ 14.5 µM) | 2 µg/mL (≈ 3.63 µM) | ≤ 0.0156 µg/mL | Activity (Pseudomonas aeruginosa [2]): 1.7 deltalog10CFU; Activity (Pseudomonas aeruginosa [12]): Dose-dependent effect; Activity (Pseudomonas aeruginosa [14]): 2.3 deltalog10CFU; Activity (Pseudomonas aeruginosa [16]): Dose-dependent effect; MIC (Pseudomonas aeruginosa [17]): 4 µg/mL (≈ 7.25 µM)
CN(C)c1cc(NC(=O)CNC(C)(C)C)c(O)c2c1C[C@H]1C[C@H]3[C@H](N(C)C)C(O)=C(C(N)=O)C(=O)[C@@]3(O)C(O)=C1C2=O [TIGECYCLINE] | 1 µg/mL (≈ 1.71 µM) |  |  | 0.125 µg/mL (≈ 0.213 µM) | 4.2 deltalog10CFU | 4 µg/mL (≈ 6.83 µM) | 0.125 µg/mL (≈ 0.213 µM) | 0.0156 µg/mL (≈ 0.0266 µM) | 16 µg/mL (≈ 27.3 µM) | 0.0312 µg/mL (≈ 0.0533 µM) | 0.125 µg/mL (≈ 0.213 µM) | 16 µg/mL (≈ 27.3 µM) |  | 16 µg/mL (≈ 27.3 µM) | 0.0625 µg/mL (≈ 0.107 µM) | 1 µg/mL (≈ 1.71 µM) | 2 µg/mL (≈ 3.41 µM) | 4 µg/mL (≈ 6.83 µM) | 8 µg/mL (≈ 13.7 µM) | 0.125 µg/mL (≈ 0.213 µM) | 
NC[C@H]1O[C@H](O[C@H]2[C@H](O)[C@@H](O[C@H]3O[C@H](CO)[C@@H](O)[C@H](N)[C@H]3O)[C@H](N)C[C@@H]2N)[C@H](N)C[C@@H]1O [TOBRAMYCIN] |  |  |  |  |  |  |  |  |  |  |  |  |  |  |  |  |  |  |  |  | Activity (Pseudomonas aeruginosa [18]): inactive; MIC (Pseudomonas aeruginosa [19]): 1 µg/mL (≈ 2.14 µM)
C[C@@H](O)[C@H]1C(=O)N2C(C(=O)O)=C(S[C@@H]3CN[C@H](C(=O)N(C)C)C3)[C@H](C)[C@H]12 [MEROPENEM] |  | 2.9 deltalog10CFU | 4.2 deltalog10CFU |  |  |  |  |  |  |  |  |  | 4.9 deltalog10CFU |  |  |  |  |  |  |  | MIC (Pseudomonas aeruginosa [17]): 0.125 µg/mL (≈ 0.326 µM)
NCC[C@H](O)C(=O)N[C@@H]1C[C@H](N)[C@@H](O[C@H]2O[C@H](CN)[C@@H](O)[C@H](O)[C@H]2O)[C@H](O)[C@H]1O[C@H]1O[C@H](CO)[C@@H](O)[C@H](N)[C@H]1O [AMIKACIN] |  |  |  |  | 3.6 deltalog10CFU |  |  |  | 4 µg/mL (≈ 6.83 µM) |  |  |  |  |  |  |  |  |  |  |  | 
